In article PMC10644204 (Pharmacology Research & Perspectives, 2023):
Several values for one entry are separate records, joined by “and”; a condition that tells them apart may be missing. Identical values can stand only once.

Columns and labels:
Format in all cases: in vivo, human
healthy participants [1] = test: Safety assessments
Procedure, shortened: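 Part 2 healthy participants confined from Day −2 of period 1 to Day 9 of period 4. […] AEs monitored throughout, recording duration, severity, causality and outcome, alongside safety ECGs, laboratory tests, physical examination and vital signs.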

healthy participants [2] = test: Concentration-QTc analysis
Procedure, shortened: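 Part 2: 12-lead ECGs extracted from continuous Holter recordings at baseline (Day −1; −45, −30, −15 min predose Day 1) and on Day 7 predose and 0.5–24 h postdose. ECGs taken before PK blood draws. QTcF by Fridericia. Mixed-effects model of ΔQTcF on plasma test compound concentration, with centred baseline QTcF, treatment and time fixed, and per-participant random slope and intercept.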

[3] = Plasma pharmacokinetics, part 1 sentinel cohort
Procedure, shortened: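 Part 1: healthy participants (n = 8) randomised 3:1 to test compound 500 mg or placebo orally once daily for 7 days, given with a moderate-fat meal (~600 cal, 30% fat) 30 min before dosing. Plasma sampled within 40 min predose on Days 1, 5, 6 and 7, and on Day 7 at 0.5–48 h postdose. Validated UHPLC-MS/MS, range 3.00–1000 ng mL−1.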

[4] = part 2, GSK'254 100 mg (N = 40)
[5] = part 2, GSK'254 500 mg (N = 40)

For `C=C(C)[C@@H]1CC[C@]2(NCCN3CCS(=O)(=O)CC3)CC[C@]3(C)[C@H](CC[C@@H]4[C@@]5(C)CC=C(C6=CC[C@@](CF)(C(=O)O)CC6)C(C)(C)[C@@H]5CC[C@]43C)[C@@H]12` [GSK'254], the “AE: General disorders and administration site conditions” value (healthy participants [1]; [4]) was 0 n (%), the “AE: Immune system disorders” value (healthy participants [1]; [4]) was 0 n (%) and the “AE: Infections and infestations” value (healthy participants [1]; [4]) was 0 n (%). The “AE: Maculopapular rash” value (healthy participants [1]; [4]) was 1 (3) n (%), the “AE: Medical device site dermatitis” value (healthy participants [1]; [4]) was 0 n (%) and the “AE: Nausea” value (healthy participants [1]; [4]) was 0 n (%). The “AE: Nervous system disorders” value (healthy participants [1]; [4]) was 0 n (%), the “AE: Renal and urinary disorders” value (healthy participants [1]; [4]) was 0 n (%) and the “AE: Reproductive system and breast disorders” value (healthy participants [1]; [4]) was 0 n (%). For the same compound, the “AE: Respiratory, thoracic, and mediastinal disorders” value (healthy participants [1]; [4]) was 1 (3) n (%), the “AE: Skin and subcutaneous tissue disorders” value (healthy participants [1]; [4]) was 3 (8) n (%) and the “AE: Vessel puncture site pain” value (healthy participants [1]; [4]) was 0 n (%). The “Any AE” value (healthy participants [1]; [4]) was 5 (13) n (%), the “Any drug-related AE” value (healthy participants [1]; [4]) was 2 n (%) and 2 (5) n (%) and the “Drug-related AE: Abdominal pain” value (healthy participants [1]; [4]) was 0 n (%). The “Drug-related AE: Acne” value (healthy participants [1]; [4]) was 2 (5) n (%), the “Drug-related AE: Diarrhea” value (healthy participants [1]; [4]) was 0 n (%) and the “Drug-related AE: Fatigue” value (healthy participants [1]; [4]) was 0 n (%). The “Drug-related AE: Gastrointestinal disorders” value (healthy participants [1]; [4]) was 0 n (%), the “Drug-related AE: General disorders and administration site conditions” value (healthy participants [1]; [4]) was 0 n (%) and the “Drug-related AE: Maculopapular rash” value (healthy participants [1]; [4]) was 0 n (%). The “Drug-related AE: Nausea” value (healthy participants [1]; [4]) was 0 n (%), the “Drug-related AE: Pruritus” value (healthy participants [1]; [4]) was 1 (3) n (%) and the “Drug-related AE: Renal and urinary disorders” value (healthy participants [1]; [4]) was 0 n (%). The “Drug-related AE: Skin and subcutaneous tissue disorders” value (healthy participants [1]; [4]) was 2 (5) n (%), the “Drug-related AE: Urinary hesitation” value (healthy participants [1]; [4]) was 0 n (%) and the “AE: Abdominal pain” value (healthy participants [1]; [5]) was 1 (3) n (%). The “AE: Acne” value (healthy participants [1]; [5]) was 0 n (%), the “AE: Diarrhea” value (healthy participants [1]; [5]) was 6 n (%) and 6 (15) n (%) and the “AE: Gastrointestinal disorders” value (healthy participants [1]; [5]) was 7 (18) n (%). For the same compound, the “AE: General disorders and administration site conditions” value (healthy participants [1]; [5]) was 3 (8) n (%), the “AE: Immune system disorders” value (healthy participants [1]; [5]) was 0 n (%) and the “AE: Infections and infestations” value (healthy participants [1]; [5]) was 1 (3) n (%). The “AE: Maculopapular rash” value (healthy participants [1]; [5]) was 1 (3) n (%), the “AE: Medical device site dermatitis” value (healthy participants [1]; [5]) was 2 (5) n (%) and the “AE: Nausea” value (healthy participants [1]; [5]) was 2 (5) n (%). The “AE: Nervous system disorders” value (healthy participants [1]; [5]) was 1 (3) n (%), the “AE: Renal and urinary disorders” value (healthy participants [1]; [5]) was 0 n (%) and the “AE: Reproductive system and breast disorders” value (healthy participants [1]; [5]) was 0 n (%). The “AE: Respiratory, thoracic, and mediastinal disorders” value (healthy participants [1]; [5]) was 0 n (%), the “AE: Skin and subcutaneous tissue disorders” value (healthy participants [1]; [5]) was 2 (5) n (%) and the “AE: Vessel puncture site pain” value (healthy participants [1]; [5]) was 0 n (%). The “Any AE” value (healthy participants [1]; [5]) was 10 (25) n (%), the “Any drug-related AE” value (healthy participants [1]; [5]) was 7 n (%) and 7 (18) n (%) and the “Drug-related AE: Abdominal pain” value (healthy participants [1]; [5]) was 1 (3) n (%). The “Drug-related AE: Acne” value (healthy participants [1]; [5]) was 0 n (%), the “Drug-related AE: Fatigue” value (healthy participants [1]; [5]) was 0 n (%) and the “Drug-related AE: Gastrointestinal disorders” value (healthy participants [1]; [5]) was 6 (15) n (%). The “Drug-related AE: General disorders and administration site conditions” value (healthy participants [1]; [5]) was 0 n (%), the “Drug-related AE: Maculopapular rash” value (healthy participants [1]; [5]) was 1 (3) n (%) and the “Drug-related AE: Nausea” value (healthy participants [1]; [5]) was 2 (5) n (%). For the same compound, the “Drug-related AE: Pruritus” value (healthy participants [1]; [5]) was 0 n (%), the “Drug-related AE: Renal and urinary disorders” value (healthy participants [1]; [5]) was 0 n (%) and the “Drug-related AE: Skin and subcutaneous tissue disorders” value (healthy participants [1]; [5]) was 1 (3) n (%). The “Drug-related AE: Urinary hesitation” value (healthy participants [1]; [5]) was 0 n (%), the “Treatment effect-specific intercept of the concentration-QTc model” value (healthy participants [2]; Day 7) was 0.61 ms and the “Model-predicted ΔΔQTcF at geometric mean GSK'254 Cmax” value (healthy participants [2]; GSK'254 100 mg) was 2.72 ms. The “Model-predicted ΔΔQTcF at geometric mean GSK'254 Cmax” value (healthy participants [2]; GSK'254 500 mg) was 11.49 ms, the “Estimated population slope of the concentration-QTc model” value (healthy participants [2]; ΔΔQTcF vs GSK'254 plasma concentration, Day 7) was 0.0025 ms per ng mL^−1 and the AUC ([3]; human, plasma, oral, 500 mg) was 68800 ng·h/mL. For the same compound, the Cmax ([3]; human, plasma, oral, 500 mg) was 4440 ng/mL and the “Cτ, geometric mean (%CVb)” value ([3]; part 1, GSK'254 500 mg QD 7 days, moderate-fat meal, Day 7, n = 6) was 2080 ng mL^−1 and 2080 (32.4) ng mL^−1.
